Experimental data from ChEMBL document CHEMBL2046306, “Synthesis of 6-substituted 9-methoxy-11H-indeno[1,2-c]quinoline-11-one derivatives as potential anticancer agents” (Bioorg Med Chem, 2012).

Key:
[1] = system: SF-268; assay: Antiproliferative activity against human SF268 cells assessed as growth at 100 uM after 48 hrs by alamar blue assay; format: functional; details: SF-268, 48 h, read-out: Activity
Method in brief: (§1)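 Single-dose prescreen in a three-line NCI panel (NCI-H460, MCF7, SF-268). Cells were inoculated and preincubated on microtiter plates, then exposed to test agent at 100 μM for 48 h. Alamar blue end-point. Growth is expressed as percent of untreated control cells.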

[2] = system: NCI-H460; assay: Antiproliferative activity against human NCI-H460 cells assessed as growth at 100 uM after 48 hrs by alamar blue assay; format: functional; details: NCI-H460, 48 h, read-out: Activity; method in brief: as §1
[3] = system: MCF7; assay: Antiproliferative activity against human MCF7 cells assessed as growth at 100 uM after 48 hrs by alamar blue assay; format: functional; details: MCF7, 48 h, read-out: Activity; method in brief: as §1
[4] = system: A549; assay: Growth inhibition of human A549 cells after 48 hrs by sulforhodamine B assay; format: functional, cell-based; details: A549, 48 h
Method in brief: (§2)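 NCI 60-line screen. Cells grown in RPMI 1640 with 5% FBS and 2 mM L-glutamine, seeded at 5000–40,000 cells/well, preincubated 24 h at 37 °C. Five 10-fold dilutions added, highest well concentration 10E-4 M. Incubated 48 h in 5% CO₂ at 100% humidity. Sulforhodamine B read-out by optical density; GI50 taken from dose-response curves versus control.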

[5] = system: SK-MEL-5; assay: Growth inhibition of human SK-MEL-5 cells after 48 hrs by sulforhodamine B assay; format: functional; details: SK-MEL-5, 48 h
Method in brief: (§3)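 NCI 60-line screen. Cells grown in RPMI 1640 with 5% FBS and 2 mM L-glutamine, seeded at 5000-40,000 cells/well and preincubated 24 h at 37 °C. Compounds added at five 10-fold dilutions, highest well concentration 10E-4 M. Exposure 48 h in 5% CO2 at 100% humidity. Endpoint is sulforhodamine B with optical density read-out. GI50 is the concentration giving 50% growth inhibition versus control.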

[6] = Growth inhibition of human Hs 578T cells after 48 hrs by sulforhodamine B assay; format: functional; method in brief: as §2
[7] = system: IGROV-1; assay: Growth inhibition of human IGROV1 cells after 48 hrs by sulforhodamine B assay; format: functional; details: IGROV-1, 48 h; method in brief: as §2
[8] = system: HCT-116; assay: Growth inhibition of human HCT116 cells after 48 hrs by sulforhodamine B assay; format: functional; details: HCT-116, 48 h; method in brief: as §2
[9] = system: CCRF-CEM; assay: Growth inhibition of human CCRF-CEM cells after 48 hrs by sulforhodamine B assay; format: functional; method in brief: as §2
[10] = system: DU-145; assay: Growth inhibition of human DU145 cells after 48 hrs by sulforhodamine B assay; format: functional; details: DU-145, 48 h; method in brief: as §2
[11] = system: RXF 393; assay: Growth inhibition of human RXF393 cells after 48 hrs by sulforhodamine B assay; format: functional; details: RXF 393, 48 h; method in brief: as §3
[12] = system: U-251; assay: Growth inhibition of human U251 cells after 48 hrs by sulforhodamine B assay; format: functional; details: U-251, 48 h; method in brief: as §3
[13] = system: SR; assay: Growth inhibition of human SR cells after 48 hrs by sulforhodamine B assay; format: functional; method in brief: as §3
[14] = system: NCI-H460; assay: Growth inhibition of human NCI-H460 cells after 48 hrs by sulforhodamine B assay; format: functional; details: NCI-H460, 48 h; method in brief: as §2

GI50 [4] [µM]	GI50 [5] [µM]	GI50 [8] [µM]	GI50 [9] [µM]	GI50 [10] [µM]	GI50 [12] [µM]	IC50 [4] [µM]	GI50 [14] [µM]	Structure (SMILES)	growth at 100 µM [1] [%]	growth at 100 µM [2] [%]	growth at 100 µM [3] [%]	GI50 [6] [µM]	GI50 [7] [µM]	GI50 [11] [µM]	GI50 [13] [µM]
39.8	39.8	39.8	39.8	39.8	39.8			COc1ccc2c(c1)C(=O)c1c-2c(Nc2ccc(C(C)=O)cc2)nc2ccccc12	11	18	61	39.8	39.8	39.8	39.8
						0.68		CN(C)CCCOc1ccc(-c2nc3ccc(OCCCN(C)C)cc3c3c2-c2ccc(OCCCN(C)C)cc2C3=O)cc1							
1.45	3.8	1.48	4.17	2.04	2.29		29.5	COc1ccc2c(c1)/C(=N\O)c1c-2c(Nc2ccc(/C(C)=N/O)cc2)nc2ccccc12	2	0	1	7.08	15.1	< 0.01	1.48
28.2	28.2	28.2	28.2	28.2	28.2			COc1ccc2c(c1)/C(=N\O)c1c-2c(Nc2cccc(/C(C)=N/O)c2)nc2ccccc12	66	11	84	28.2	28.2	28.2	28.2
3.47	3.47	3.47	3.47	3.47	3.47			COc1ccc2c(c1)C(=O)c1c-2c(NCCN(C)C)nc2ccccc12	6	0	0	3.47	3.47	3.47	3.47
53.7	53.7	53.7	53.7	53.7	53.7			COc1ccc2c(c1)/C(=N\OC(C)=O)c1c-2c(Nc2cccc(/C(C)=N/OC(C)=O)c2)nc2ccccc12	43	96	32	53.7	53.7	53.7	53.7
15.1	15.1	15.1	15.1	15.1	15.1			COc1ccc2c(c1)C(=O)c1c-2c(Nc2ccc(Cl)cc2)nc2ccccc12	42	10	96	15.1	15.1	15.1	15.1
						0.64		COc1ccc2c(c1)/C(=N\OCCCN)c1c-2c(N2CCNCC2)nc2ccccc12							
52.5	52.5	52.5	52.5	52.5	52.5			COc1ccc2c(c1)/C(=N\OC(C)=O)c1c-2c(Nc2ccc(/C(C)=N/OC(C)=O)cc2)nc2ccccc12	36	37	24	52.5	52.5	52.5	52.5
17.7	5.25	2.63	12.9	11.8	3.09		23.5	COc1ccc2c(c1)C(=O)c1c-2c(Nc2cccc(C(C)=O)c2)nc2ccccc12	7	0	17	3.16	3.63	9.77	21.4

Continued, compound first:

Structure (SMILES)	GI50 [4] [µM]	GI50 [5] [µM]	GI50 [8] [µM]	GI50 [9] [µM]	GI50 [10] [µM]	GI50 [12] [µM]	IC50 [4] [µM]	GI50 [14] [µM]	growth at 100 µM [1] [%]	growth at 100 µM [2] [%]	growth at 100 µM [3] [%]	GI50 [6] [µM]	GI50 [7] [µM]	GI50 [11] [µM]	GI50 [13] [µM]
COc1cccc(Nc2nc3ccccc3c3c2-c2ccc(OC)cc2C3=O)c1									87	83	79				
CO/N=C1/c2cc(OC)ccc2-c2c(Nc3ccc(/C(C)=N/OC)cc3)nc3ccccc3c21									108	112	89				
COc1ccc2c(c1)C(=O)c1c-2c(Nc2ccc(F)cc2F)nc2ccccc12									68	96	99				
COc1ccc2c(c1)C(=O)c1c-2c(Nc2ccc(F)c(F)c2)nc2ccccc12									69	96	106				
COc1ccc2c(c1)C(=O)c1c-2c(Nc2ccc(OC)c(OC)c2)nc2ccccc12									41	68	90				
CO/N=C1/c2cc(OC)ccc2-c2c(Nc3cccc(/C(C)=N/OC)c3)nc3ccccc3c21									92	82	80				
COc1ccc(Nc2nc3ccccc3c3c2-c2ccc(OC)cc2C3=O)cc1									65	69	74				
COc1ccc(Nc2nc3ccccc3c3c2-c2ccc(OC)cc2C3=O)c(OC)c1									107	110	103				
